Data from PubChem BioAssay.
Records with an inconclusive call do not appear. Calls of active or inactive are those of the source.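 How the source made its calls, unless noted: active means viability at or below 27.92% in each of two runs, the all-compound median minus 4 SD; inconclusive means no clear call, values can overlap the other calls; inactive means the rest.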

Tests used:
[1] = S. cerevisiae growth inhibition in permissive medium (OD615), pilot counter-assay for S. cerevisiae lifespan shortening project, permissive growth control (AID 705;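 active means growth inhibition above 25% in both replicates, a cutoff set 3 SD above the mean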); details: OD615, 24 h, at 10 µM, active compounds read high
Summary of the method: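 assay system = Saccharomyces cerevisiae strain carrying genetically modified DeaD replicative-lifespan system | technique = absorbance (optical density) at 615 nm | buffer or medium = permissive raffinose/galactose medium | timing = cells pre-grown 4 h, then 24 h compound exposure, 30 °C humidified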

[2] = S. cerevisiae growth inhibition in restrictive medium, OD615, pilot screen, restrictive growth control, yeast lifespan reduction project (AID 706;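 active means growth inhibition above a set limit, 3 SD over mean compound inhibition, in both replicates, cut at about 43% in these data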;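 further: modified DeaD lifespan yeast strain shifted to restrictive glucose medium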); details: OD615, 48 h, at 10 µM, active compounds read high
Summary of the method: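 System: modified S. cerevisiae. Buffer or medium: CSMM-D glucose medium. Incubation: 4 h pre-growth plus 48 h compound exposure, 30 °C. Detection: absorbance (optical density) measured at 615 nm.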

[3] = doxorubicin toxicity protection in MRP-1 cells – H69AR cells, CellTiter-Glo, duplicate, MRP-1 activator project, pilot screen (AID 807;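 active means viability increase at or above a cutoff of the median across tested compounds plus 3 SD, cut at about 8.5% in these data, passing the limit was not always enough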;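 further: compound pretreatment 18-22 h then 72 h combined with doxorubicin; 0% = doxorubicin alone and 100% = vehicle without doxorubicin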); details: H69AR viability with doxorubicin, CellTiter-Glo luminescence; at 10 µM; active compounds read high
[4] = viability of HCT116 without oncogenic beta-catenin – human colon tumor cells, pilot screen (AID 823;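 active means cell viability at or below a set limit in both duplicate runs, the limit being the all-compound median minus 4 SD, cut at about 23% in these data, passing the limit was not always enough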;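 further: 0% = wells killed by 20 µM Hyamine and 100% = untreated DMSO cell wells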); details: HCT116 beta-catenin knockout viability, CellTiter-Glo, 60 h; at 10 µM; active compounds read low
[5] = viability of PTEN-null HCT116 cells – cell-based, HCT116 clonal line, CellTiter-Glo, pilot screen (AID 824); details: HCT116 PTEN-deleted viability, 60 h, at 10 µM, active compounds read low;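 further: 0% = 20 µM Hyamine control and 100% = vehicle cell control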
[6] = RAM pathway blockade in budding yeast – dse1pr::URA3 reporter, 5-FOA selection, pilot screen (AID 869;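 active means inhibition over a set limit, the all-compound mean plus 3 SD, in both replicate runs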;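 further: 0% = DMSO wells with no growth and 100% = 10 µM 1-NA-PP1 with full growth; RAM network block rescues cells from 5-FOA so hits raise OD615 growth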); details: S. cerevisiae dse1pr::URA3 5-FOA growth, OD615, 2 d; at 10 µM; active compounds read high; strain carries analog-sensitive mutant Cbk1 kinase
[7] = RAM signaling pathway blockade in yeast – S. cerevisiae, Pdr1DBD-CYC8 efflux-inhibited sensitized strain, primary screen (AID 1298;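 active means RAM network inhibition above 8.4% in each of two replicates, 3 SD over the compound average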;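 further: 0% = DMSO untreated cells without growth and 100% = 10 µM 1-NA-PP1 full growth; higher means more yeast growth rescued from 5-FOA killing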); details: S. cerevisiae cbk1-as DSE1-URA3 strain, 5-FOA growth OD615, 2 d; at 50 µM; active compounds read high

COc1ccc(CCNC(=O)CSc2nnnn2-c2ccccc2)cc1
inactive: growth inhibition [1] 2.08% | growth inhibition [2] -9.2% | viability increase [3] -2.24% | viability [4] 94.7% | viability [5] 88.8% | inhibition [6] 1.33% | RAM network inhibition [7] 6.52%

CC1(C)Cc2ccccc2-c2nc(NCCCO)n(-c3ccccc3)c(=O)c21
inactive: growth inhibition [1] -18.3% | growth inhibition [2] -18.9% | viability increase [3] -0.84% | viability [4] 97.7% | viability [5] 91.3% | inhibition [6] 1.07% | RAM network inhibition [7] 5.29%

Cc1cc2ccccc2n1CCNC(=O)COc1ccccc1
inactive: growth inhibition [1] -3.44% | growth inhibition [2] 11.8% | viability increase [3] -0.8% | viability [4] 99.2% | viability [5] 94.2% | inhibition [6] 2.31% | RAM network inhibition [7] 8.38%

CCCCNC(=O)c1ccc(CS(=O)(=O)c2ccc(OC)cc2)o1
inactive: growth inhibition [1] -14.2% | growth inhibition [2] -23% | viability increase [3] -0.64% | viability [4] 107% | viability [5] 97.8% | inhibition [6] 0.45% | RAM network inhibition [7] 2.18%

O=C(OCN1C(=O)c2ccccc2C1=O)c1ccco1
inactive: growth inhibition [1] -3.8% | growth inhibition [2] 0.045% | viability increase [3] -2.17% | viability [4] 96.7% | viability [5] 93.3% | inhibition [6] 3.23% | RAM network inhibition [7] 3.35%

Cc1ccc(O)c(C(=O)CC(=O)c2cccc(F)c2)c1
inactive: viability increase [3] -7.04% | viability [4] 40.6% | viability [5] 47.4% | inhibition [6] -0.695% | RAM network inhibition [7] -1.45%
active: growth inhibition [1] 35.8% | growth inhibition [2] 50%

CCOC(=O)Cn1c(=O)oc2cc(S(=O)(=O)Nc3ccc(F)cc3)ccc21
inactive: growth inhibition [1] -7.54% | growth inhibition [2] -3.97% | viability increase [3] 0.5% | viability [4] 96.7% | viability [5] 106% | inhibition [6] 1.07% | RAM network inhibition [7] 7.5%

COCCSc1nc2c(c(=O)[nH]c(=O)n2C)n1Cc1cccc(C)c1
inactive: growth inhibition [1] 0.55% | growth inhibition [2] 0.3% | viability increase [3] -1.81% | viability [4] 90.2% | viability [5] 79.6% | inhibition [6] 1.57% | RAM network inhibition [7] 4.44%

Cc1ccc(Nc2nc(C3CC3)cs2)cc1
inactive: growth inhibition [1] -8.21% | growth inhibition [2] -0.01% | viability increase [3] -1.97% | viability [4] 92.5% | viability [5] 90.5% | inhibition [6] 1.38% | RAM network inhibition [7] 2.72%

Cc1cccn2c(=O)c(C=NCc3ccco3)c(Nc3ccc(Cl)cc3)nc12
inactive: growth inhibition [1] -14.3% | growth inhibition [2] -2.91% | viability increase [3] -6.81% | viability [4] 79.7% | viability [5] 76.1% | inhibition [6] 1.09% | RAM network inhibition [7] 1.21%

c1ccc(-c2csc3ncn4cnnc4c23)cc1
inactive: growth inhibition [1] -7.59% | growth inhibition [2] 2.29% | viability increase [3] -1.06% | viability [4] 97.8% | viability [5] 91.4% | inhibition [6] 1.15% | RAM network inhibition [7] 2.91%

COC(=O)c1cnn2c(C)c(Cc3cccc(F)c3)c(C)nc12
inactive: growth inhibition [1] -5.12% | growth inhibition [2] -16% | viability increase [3] -5.7% | viability [4] 92.3% | viability [5] 80.9% | inhibition [6] 1.53% | RAM network inhibition [7] 2.9%

Cc1[nH]c2ccc(-c3n[nH]c(=S)n3C)cc2c1C
inactive: growth inhibition [1] -4.45% | growth inhibition [2] -17.6% | viability increase [3] 0.84% | viability [4] 98.9% | viability [5] 93.3% | inhibition [6] 1.31% | RAM network inhibition [7] 0.57%

CSC1=NCCN1C(=O)c1ccc(S(=O)(=O)N2CCOCC2)cc1
inactive: growth inhibition [1] 3.77% | growth inhibition [2] 10.2% | viability increase [3] -1.31% | viability [4] 102% | viability [5] 94.1% | inhibition [6] 0.62% | RAM network inhibition [7] 3.04%

CCOc1ccccc1N1CCN(C(=O)c2cc(C)oc2C)CC1
inactive: growth inhibition [1] -10.5% | growth inhibition [2] -5.64% | viability increase [3] -3.37% | viability [4] 89.2% | viability [5] 93.9% | inhibition [6] 0.04% | RAM network inhibition [7] 0.7%
